# Source: PMC4497517 (Proteins, 2009)
# pIC50: −log10 of the molar value. “Also recorded” adds a separate entry of the source. Where a SMILES comes first, the peptide text is derived from it.
# Legend:
# cdk2/cyclin E complex [1] = biological target: T1, cdk2/cyclin E complex (Homo sapiens, UniProt P24941); assay: Phosphorylation of RNAPII CTD; format: biochemical
# Method in brief: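 C81 cell lysate was fractionated on Superose 6 size exclusion, and cdk2 fractions 28–32 were pooled with test peptide (0.01, 0.1, 1, 10 μM). Cyclin E was immunoprecipitated overnight at 4°C (1 μg antibody, ~100 ng active cdk2/cyclin E), captured on protein A/G beads and washed. Kinase reaction: 20 μl, 1 hr, 37°C, GST-CTD substrate, (γ-32P) ATP. Products run on 4–20% Tris-glycine gel, dried, 32P bands counted by phosphorimager.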
# [2] = tested on: RNA polymerase II (RNAPII) serine 5; settings: by disrupting cdk2/cyclin E complex formation; cited from earlier work
# cdk2 K178A = settings: cited from earlier work
# cdk2 = settings: cited from earlier work
# cdk2 R126A = settings: alanine mutation experiment; cited from earlier work
# cdk2 Y180A = settings: cited from earlier work
# cdk2/cyclin E complex [3] = biological target: T1, cdk2/cyclin E complex; settings: cited from earlier work
Compound,pIC50 (cdk2/cyclin E complex [1]),Inhibition of phosphorylation of serine 5 of RNAPII [2],Binding affinity to mutant (cdk2 K178A),Interaction with cdk2 (cdk2),Effect of R126A mutation on peptide binding (cdk2 R126A),Binding affinity to mutant (cdk2 Y180A),Disruption of cdk2/cyclin E complex (cdk2/cyclin E complex [3])
CC(C)C[C@H](NC(=O)[C@H](C)NC(=O)[C@H](C)NC(=O)[C@@H](N)CC(C)C)C(=O)N[C@@H](CO)C(=O)O [LAALS] (H-LAALS-OH),5.37,,,,,,
TAALS,,inhibits the phosphorylation of serine 5 of RNA polymerase II (RNAPII),dramatic reduction in their binding affinity,interacts directly with cdk2,does not participate significantly in the peptide binding; also recorded: does not affect the binding of peptide TAALS,dramatic reduction in their binding affinity,disrupts the cdk2/cyclin E complex; also recorded: succeeded in partially breaking the cdk2/cyclin E complex
